Laboratory results: ChEMBL document CHEMBL4513216, “Probing the Open Global Health Chemical Diversity Library for Multistage-Active Starting Points for Next-Generation Antimalarials” (ACS Infect Dis, 2020)

Test: Toxicity liver stage against HepG2, at 10uM
Type: cell-based
Parameters: test concentration 10 uM, cell line HepG2-A16-CD81EGFP
Details: human, HepG2-A16-CD81EGFP cells; read-out: INHIBITION
In short: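 Uninfected HepG2-A16-CD81EGFP cells, 3 × 10^3 per well, 1536-well, plated on prespotted compound at 10 μM final, parasite-free screening media added to match infected plates; puromycin 10 μM positive, DMSO 0.5% negative; run in parallel with 48 h PbLuc assay at 37 °C, 5% CO2; viability by CellTiter-Glo luminescence, normalized to controls.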

Row | SMILES | cytotoxicity at 10 µM [%]
1 | COc1ccc(-c2noc([C@@H](C)NS(=O)(=O)CC(C)C)c2C(=O)O)cc1 | -5.23
2 | CCc1ccc(S(=O)(=O)N2CCCC3(CCCN3S(C)(=O)=O)C2)cc1 (stereo unspecified) | -2.98
3 | CNC(=O)c1nnc2ccc(N3CCOCC3)cc2n1 | 6.86
4 | CN1CCCC1c1nnc2n1CCN(S(=O)(=O)c1ccccc1Cl)CC2 (stereo unspecified) | 4.94
5 | CN1CCCN(c2ccc(F)cc2CNC(=O)c2cccnc2)CC1 | -2.52
6 | O=C(C1CC(c2cccc(F)c2)=NO1)N1CCc2ccccc21 (stereo unspecified) | 2.46
7 | Cc1noc(C2CCCN(Cn3cc(Br)cn3)C2)n1 (stereo unspecified) | -3.67
8 | CC1(c2ccc(Br)cc2)CC(=O)N(CCC#N)C1=O (stereo unspecified) | 0.923
9 | Cc1c(C(=O)NCCCS(C)(=O)=O)cccc1-c1ccccn1 | 4.83
10 | CC(NC(=O)NCc1cccnc1N(C)C)c1ccc(F)cc1 (stereo unspecified) | -1.19
11 | O=C(c1cccc(-c2ncc[nH]2)c1)N1CC[C@H](CO)[C@@H](O)C1 | -0.462
12 | CC(O)CN1CCc2[nH]nc(C(c3ccccc3)c3ccccc3)c2C1 (stereo unspecified) | -0.481
13 | CN(C)S(=O)(=O)N1CCN(CC2CCOc3ccccc3C2)CC1 (stereo unspecified) | -0.529
14 | COc1ccc(F)cc1-c1nc2c([nH]1)c(C1CC1)nn2C | -2.18
15 | OC1(CNCCc2nc3c(s2)CCCC3)CNCCOC1 (stereo unspecified) | 17.4
16 | Cc1cc(C(=O)N2CC[C@](C)(O)[C@H](C)C2)c(C)n1C | -1.43
17 | NC(=O)C1CCN(C(=O)c2cccn2Cc2cccs2)CC1 | -4.08
18 | CC(=O)NCc1ccc(C(=O)N2CCCC2c2cnn(C)c2)cc1 (stereo unspecified) | -13.5
19 | COc1ccc(CCNC(=O)N2CCCC(c3nncn3C)C2)cc1 (stereo unspecified) | -3.92
20 | CCCc1noc(C(C)N2CCN(Cc3nc(C)c(C)o3)CC2)n1 (stereo unspecified) | -10.6
21 | Cc1ccc(-c2nc(CNCC3CN(C)CCO3)co2)cc1 (stereo unspecified) | -14.4
22 | O=C(CCCc1ccccc1)N1CCCC(n2cncn2)C1 (stereo unspecified) | -18.3
23 | Cc1cccc(-c2nc(CN3CCc4cncnc4C3)no2)c1 | -10.4

Row | SMILES | cytotoxicity at 10 µM [%]
24 | O=C(c1ccn(-c2cccc(Cl)c2)n1)N1CCN(CCO)CC1 | -17.1
25 | Cc1ncsc1C(=O)NC1CCN(Cc2ccc(C(N)=O)cc2)CC1 | -15
26 | O=C(c1cc2cc(F)ccc2[nH]1)N1CCCCC1Cn1cccn1 (stereo unspecified) | -8.91
27 | CC(c1ccc(F)cc1F)N1CCN(Cc2nccn2C)CC1 (stereo unspecified) | -11.7
28 | CCc1nc(CN(C)C2CCN(CCc3ccncc3)C2)no1 (stereo unspecified) | -20.2
29 | CCc1[nH]ncc1C(=O)N1CCCC(n2cc(C)cn2)C1 (stereo unspecified) | -11.4
30 | Cc1ncc(CNC(=O)N(CCCO)C2CCc3ccccc32)s1 (stereo unspecified) | -12.9
31 | c1ccc2oc(CCCN3CCc4cncnc4C3)nc2c1 | -14.6
32 | CCNC(=O)NCCCn1nc2ccccn2c1=O | -18.2
33 | CC(O)CN1CCC(CNCc2cccc(C(F)(F)F)c2)CC1 (stereo unspecified) | -15.2
34 | c1cnnc(N2CCCC(NCc3cccc4c3OCCO4)C2)c1 (stereo unspecified) | -7.99
35 | O=C(Cc1c[nH]c2ccccc12)N1CCC(Nc2cccnc2)CC1 | -26.6
36 | CCn1cc(NC(=O)Nc2ccc3c(c2)OCCO3)cn1 | -1.04
37 | Clc1ccccc1Cn1cc(CNC2CCc3ncnn3C2)cn1 (stereo unspecified) | 1.91
38 | CC(NC(=O)NCCc1ccc(Cl)s1)c1ccccn1 (stereo unspecified) | -3.07
39 | CCc1n[nH]c(C2CN(C(=O)c3ccc4c(c3)CCC4)CCO2)n1 (stereo unspecified) | -13.1
40 | Cc1cnn(CC2CN(CCCc3nc4ccccc4o3)CCO2)c1 (stereo unspecified) | -2.45
41 | O=C(NCCn1nc2ccccn2c1=O)c1cc(C2CC2)[nH]n1 | 0.763
42 | Cc1cc(C(=O)N[C@H](C)c2onc(C)c2C(=O)O)c(C)o1 | 3.82
43 | Cn1nc(COCC2CC2)c2c1CCN(Cc1ccco1)C2 | -1.77
44 | CN1C(=O)CCC12CCCN(C(=O)c1ccncc1F)C2 (stereo unspecified) | 11
45 | CS(=O)(=O)NCc1cn2c(n1)CN(Cc1cccnc1)CC2 | -103
46 | Cc1ccc(CN2CCc3onc(C(=O)Nc4cccnc4)c3C2)o1 | 5.15
